Results from ChEMBL document CHEMBL5303300, “EUbOPEN Chemogenomics Library - Multiplex” (2023).
“And” between values parts separate entries of the source, which are not always exact repeats. Identical values can stand only once.

System: U2OS
Experiment: Multiplex assay against U2OS
Format: toxicity, cell-based
Details: human, number of replicates 2
Outline: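 Live cells were stained at seeding with Hoechst33342, BioTracker Green Microtubule Cytoskeleton Dye, MitoTracker Red and Annexin V Alexa Fluor 680, then imaged on a CQ1 microscope at 37°C and 5% CO2 after compound addition. CellPathfinder machine-learning gating split cells into Hoechst high-intensity objects or normal cells. Normal cells were split into healthy, pyknosed or fragmented nuclei, and pyknosed cells into mitotic or apoptotic. Tubulin, mitochondrial-mass and membrane-permeability phenotypes are per cents of healthy-nucleus cells.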

[1] = 12 h, 1 µM, compound concentration 1 uM
[2] = 12 h, 10 µM, compound concentration 10 uM
[3] = 24 h, 1 µM, compound concentration 1 uM
[4] = 24 h, 10 µM, compound concentration 10 uM
[5] = 48 h, 1 µM, compound concentration 1 uM
[6] = 48 h, 10 µM, compound concentration 10 uM

For `CN1CCc2cc(Cl)c(O)cc2[C@@H](c2ccccc2)C1.Cl`, the “Population Apoptotic (%)” value [1] was 100% and 36%, the “Population Healthy Nuclei (%)” value [1] was 58% and 86% and the “Population Hoechst High Intensity Objects (%)” value [1] was 0%. For the same compound, the “Population Membrane Permeable-Phenotype (%)” value [1] was 0%, the “Population Mitochondria Different-Phenotype (%)” value [1] was 0% and the “Population Normal (%)” value [1] was 100%. For the same compound, the “Population Pyknosed Nuclei (%)” value [1] was 12% and 7%, the “Population Tubulin-Different-Phenotype (%)” value [1] was 78% and 88% and the “Population Apoptotic (%)” value [2] was 50% and 29%. The “Population Fragmented Nuclei (%)” value [2] was 3% and 4%, the “Population Healthy Nuclei (%)” value [2] was 75% and 85% and the “Population Hoechst High Intensity Objects (%)” value [2] was 0%. The “Population Membrane Permeable-Phenotype (%)” value [2] was 0% and 2%, the “Population Mitochondria Different-Phenotype (%)” value [2] was 0% and the “Population Mitotic Cells (%)” value [2] was 50% and 70%. The “Population Normal (%)” value [2] was 100% and 99%, the “Population Pyknosed Nuclei (%)” value [2] was 21% and 9% and the “Population Tubulin-Different-Phenotype (%)” value [2] was 55% and 80%. The “Population Apoptotic (%)” value [3] was 28% and 33%, the “Population Healthy Nuclei (%)” value [3] was 56% and 87% and the “Population Hoechst High Intensity Objects (%)” value [3] was 0%. For the same compound, the “Population Membrane Permeable-Phenotype (%)” value [3] was 0% and 1%, the “Population Mitochondria Different-Phenotype (%)” value [3] was 0% and the “Population Mitotic Cells (%)” value [3] was 71% and 66%. The “Population Normal (%)” value [3] was 100%, the “Population Pyknosed Nuclei (%)” value [3] was 15% and 7% and the “Population Tubulin-Different-Phenotype (%)” value [3] was 88% and 92%. The “Population Apoptotic (%)” value [4] was 50% and 58%, the “Population Fragmented Nuclei (%)” value [4] was 5% and 3% and the “Population Healthy Nuclei (%)” value [4] was 85% and 87%. The “Population Hoechst High Intensity Objects (%)” value [4] was 0%, the “Population Membrane Permeable-Phenotype (%)” value [4] was 1% and the “Population Mitochondria Different-Phenotype (%)” value [4] was 0%. For the same compound, the “Population Mitotic Cells (%)” value [4] was 50% and 41%, the “Population Normal (%)” value [4] was 100% and 99% and the “Population Pyknosed Nuclei (%)” value [4] was 10% and 8%. The “Population Tubulin-Different-Phenotype (%)” value [4] was 75% and 81%, the “Population Apoptotic (%)” value [5] was 54% and 50% and the “Population Fragmented Nuclei (%)” value [5] was 8% and 3%. The “Population Healthy Nuclei (%)” value [5] was 73% and 92%, the “Population Hoechst High Intensity Objects (%)” value [5] was 1% and 0% and the “Population Membrane Permeable-Phenotype (%)” value [5] was 2% and 1%. For the same compound, the “Population Mitochondria Different-Phenotype (%)” value [5] was 2% and 0%, the “Population Mitotic Cells (%)” value [5] was 45% and 50% and the “Population Normal (%)” value [5] was 98% and 100%. For the same compound, the “Population Tubulin-Different-Phenotype (%)” value [5] was 80% and 90%, the “Population Apoptotic (%)” value [6] was 50% and 53% and the “Population Fragmented Nuclei (%)” value [6] was 11% and 3%. The “Population Healthy Nuclei (%)” value [6] was 79% and 88%, the “Population Hoechst High Intensity Objects (%)” value [6] was 0% and the “Population Membrane Permeable-Phenotype (%)” value [6] was 0% and 2%. The “Population Mitochondria Different-Phenotype (%)” value [6] was 1% and 0%, the “Population Mitotic Cells (%)” value [6] was 50% and 46% and the “Population Normal (%)” value [6] was 100%. For the same compound, the “Population Pyknosed Nuclei (%)” value [6] was 9% and 7% and the “Population Tubulin-Different-Phenotype (%)” value [6] was 87%.
In the case of `CN[C@@H]1CC[C@@H](c2ccc(Cl)c(Cl)c2)c2ccccc21.Cl`, the “Population Apoptotic (%)” value [1] is reported as 66% and 62%, the “Population Fragmented Nuclei (%)” value [1] is reported as 4% and 9% and the “Population Healthy Nuclei (%)” value [1] is reported as 82% and 78%. For the same compound, the “Population Hoechst High Intensity Objects (%)” value [1] was 0%, the “Population Membrane Permeable-Phenotype (%)” value [1] was 4% and 9% and the “Population Mitotic Cells (%)” value [1] was 33% and 37%. For the same compound, the “Population Normal (%)” value [1] was 100%, the “Population Pyknosed Nuclei (%)” value [1] was 13% and 12% and the “Population Tubulin-Different-Phenotype (%)” value [1] was 52% and 43%. For the same compound, the “Population Apoptotic (%)” value [2] was 83% and 60%, the “Population Healthy Nuclei (%)” value [2] was 33% and 57% and the “Population Hoechst High Intensity Objects (%)” value [2] was 0%. For the same compound, the “Population Membrane Permeable-Phenotype (%)” value [2] was 30%, the “Population Mitochondria Different-Phenotype (%)” value [2] was 53% and 50% and the “Population Mitotic Cells (%)” value [2] was 16% and 40%. For the same compound, the “Population Normal (%)” value [2] was 100%, the “Population Pyknosed Nuclei (%)” value [2] was 30% and 32% and the “Population Tubulin-Different-Phenotype (%)” value [2] was 84% and 73%. For the same compound, the “Population Apoptotic (%)” value [3] was 60% and 71%, the “Population Fragmented Nuclei (%)” value [3] was 1% and 7% and the “Population Healthy Nuclei (%)” value [3] was 84% and 81%. The “Population Hoechst High Intensity Objects (%)” value [3] was 0%, the “Population Membrane Permeable-Phenotype (%)” value [3] was 2% and 1% and the “Population Mitochondria Different-Phenotype (%)” value [3] was 6% and 1%. The “Population Mitotic Cells (%)” value [3] was 39% and 28%, the “Population Normal (%)” value [3] was 100% and the “Population Pyknosed Nuclei (%)” value [3] was 14% and 10%. The “Population Tubulin-Different-Phenotype (%)” value [3] was 63% and 33%, the “Population Apoptotic (%)” value [4] was 90% and 75% and the “Population Hoechst High Intensity Objects (%)” value [4] was 0%. For the same compound, the “Population Membrane Permeable-Phenotype (%)” value [4] was 42% and 33%, the “Population Mitochondria Different-Phenotype (%)” value [4] was 100% and 63% and the “Population Mitotic Cells (%)” value [4] was 10% and 25%. For the same compound, the “Population Normal (%)” value [4] was 100%, the “Population Pyknosed Nuclei (%)” value [4] was 50% and 35% and the “Population Tubulin-Different-Phenotype (%)” value [4] was 100% and 75%. The “Population Apoptotic (%)” value [5] was 85% and 52%, the “Population Fragmented Nuclei (%)” value [5] was 2% and the “Population Healthy Nuclei (%)” value [5] was 85% and 76%. For the same compound, the “Population Hoechst High Intensity Objects (%)” value [5] was 0%, the “Population Membrane Permeable-Phenotype (%)” value [5] was 1% and the “Population Mitochondria Different-Phenotype (%)” value [5] was 3% and 1%. For the same compound, the “Population Normal (%)” value [5] was 99% and 100%, the “Population Pyknosed Nuclei (%)” value [5] was 11% and 20% and the “Population Tubulin-Different-Phenotype (%)” value [5] was 72% and 37%. The “Population Apoptotic (%)” value [6] was 88% and 79%, the “Population Fragmented Nuclei (%)” value [6] was 31% and 16% and the “Population Hoechst High Intensity Objects (%)” value [6] was 0%. For the same compound, the “Population Membrane Permeable-Phenotype (%)” value [6] was 40% and 45%, the “Population Mitochondria Different-Phenotype (%)” value [6] was 60% and 65% and the “Population Mitotic Cells (%)” value [6] was 11% and 20%. The “Population Normal (%)” value [6] was 100%, the “Population Pyknosed Nuclei (%)” value [6] was 57% and 37% and the “Population Tubulin-Different-Phenotype (%)” value [6] was 100% and 74%.
For `CCn1c(-c2nonc2N)nc2cncc(C(=O)N3CC[C@H](N)C3)c21.Cl`, the “Population Apoptotic (%)” value [1] was 50% and 90%, the “Population Fragmented Nuclei (%)” value [1] was 13% and 3% and the “Population Healthy Nuclei (%)” value [1] was 73% and 87%. The “Population Hoechst High Intensity Objects (%)” value [1] was 0%, the “Population Membrane Permeable-Phenotype (%)” value [1] was 0% and 1% and the “Population Mitochondria Different-Phenotype (%)” value [1] was 4% and 0%. The “Population Normal (%)” value [1] was 100%, the “Population Pyknosed Nuclei (%)” value [1] was 13% and 9% and the “Population Tubulin-Different-Phenotype (%)” value [1] was 72% and 77%. For the same compound, the “Population Apoptotic (%)” value [2] was 75% and 35%, the “Population Healthy Nuclei (%)” value [2] was 69% and 78% and the “Population Hoechst High Intensity Objects (%)” value [2] was 0%. For the same compound, the “Population Membrane Permeable-Phenotype (%)” value [2] was 5% and 0%, the “Population Mitochondria Different-Phenotype (%)” value [2] was 0% and the “Population Mitotic Cells (%)” value [2] was 25% and 64%. For the same compound, the “Population Normal (%)” value [2] was 100%, the “Population Pyknosed Nuclei (%)” value [2] was 8% and 16% and the “Population Tubulin-Different-Phenotype (%)” value [2] was 67% and 87%. The “Population Apoptotic (%)” value [3] was 80% and 96%, the “Population Fragmented Nuclei (%)” value [3] was 5% and 3% and the “Population Healthy Nuclei (%)” value [3] was 80% and 87%. For the same compound, the “Population Hoechst High Intensity Objects (%)” value [3] was 0%, the “Population Membrane Permeable-Phenotype (%)” value [3] was 7% and 0% and the “Population Mitochondria Different-Phenotype (%)” value [3] was 3% and 1%. For the same compound, the “Population Normal (%)” value [3] was 100%, the “Population Pyknosed Nuclei (%)” value [3] was 14% and 9% and the “Population Tubulin-Different-Phenotype (%)” value [3] was 71% and 79%. The “Population Apoptotic (%)” value [4] was 55% and 57%, the “Population Fragmented Nuclei (%)” value [4] was 17% and 8% and the “Population Healthy Nuclei (%)” value [4] was 67% and 77%. The “Population Hoechst High Intensity Objects (%)” value [4] was 0%, the “Population Membrane Permeable-Phenotype (%)” value [4] was 2% and 3% and the “Population Mitochondria Different-Phenotype (%)” value [4] was 0% and 1%. The “Population Mitotic Cells (%)” value [4] was 44% and 42%, the “Population Normal (%)” value [4] was 100% and the “Population Pyknosed Nuclei (%)” value [4] was 15% and 14%. The “Population Tubulin-Different-Phenotype (%)” value [4] was 79% and 89%, the “Population Apoptotic (%)” value [5] was 60% and 82% and the “Population Healthy Nuclei (%)” value [5] was 71% and 89%. For the same compound, the “Population Hoechst High Intensity Objects (%)” value [5] was 0%, the “Population Membrane Permeable-Phenotype (%)” value [5] was 7% and 1% and the “Population Mitochondria Different-Phenotype (%)” value [5] was 2% and 0%. For the same compound, the “Population Mitotic Cells (%)” value [5] was 40% and 17%, the “Population Normal (%)” value [5] was 100% and the “Population Pyknosed Nuclei (%)” value [5] was 9% and 6%. For the same compound, the “Population Tubulin-Different-Phenotype (%)” value [5] was 76% and 81%, the “Population Apoptotic (%)” value [6] was 75% and 74% and the “Population Fragmented Nuclei (%)” value [6] was 15% and 5%. For the same compound, the “Population Healthy Nuclei (%)” value [6] was 69% and 79%, the “Population Hoechst High Intensity Objects (%)” value [6] was 0% and the “Population Membrane Permeable-Phenotype (%)” value [6] was 3% and 4%. For the same compound, the “Population Mitochondria Different-Phenotype (%)” value [6] was 0%, the “Population Mitotic Cells (%)” value [6] was 25% and the “Population Normal (%)” value [6] was 100% and 99%. For the same compound, the “Population Pyknosed Nuclei (%)” value [6] was 15% and the “Population Tubulin-Different-Phenotype (%)” value [6] was 68% and 91%.
